The values below come from ChEMBL document CHEMBL3396952, “Structural and biological evaluation of a novel series of benzimidazole inhibitors of Francisella tularensis enoyl-ACP reductase (FabI)” (Bioorg Med Chem Lett, 2015).

Values after ≈ are worked out from the molar mass of the structure shown. Where only a bound is given, the exact number is not on record here.

Test [1] deals with Staphylococcus aureus. The experiment in a line: Antimicrobial activity against methicillin-resistant Staphylococcus aureus ATCC 43300 measured after overnight incubation by microdilution method. The class given is functional. Background: Dilution methods test growth across graded concentrations, often in twofold steps.
Test [2] can be described thus: Inhibition of N-terminus His-tagged Francisella tularensis subsp. Tularensis Schu4 Fab1 expressed in Escherichia coli […] (DE3) cells assessed as conversion of crotonyl-CoA and NADH to butyryl-CoA and NAD+ preincubated for 30 mins by fluorescence analysis. Details: species or system Francisella tularensis subsp. tularensis SCHU S4. The method, boiled down:
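Experimental Ki came from varying crotonyl-CoA against inhibitor concentration at saturating NADH (200 µM). Calculated Ki used Cheng-Prusoff, IC50 = Ki(1+[S]/Km), with [S]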

Test [3] has as its system Francisella tularensis. The experiment in a line: Antimicrobial activity against Francisella tularensis Utah 112 measured after overnight incubation by microdilution method. It counts as functional.
In test [4] the test system is Escherichia coli. The test is described as follows: Antimicrobial activity against wild-type Escherichia coli BW25113 measured after overnight incubation by microdilution method. The class given is functional.
The subject of test [5] is Escherichia coli. The test is described as follows: Antimicrobial activity against TolC-deficient Escherichia coli measured after overnight incubation by microdilution method. It counts as functional.
In test [6] the test system is Staphylococcus aureus. The test is described as follows: Antimicrobial activity against Staphylococcus aureus ATCC 29213 measured after overnight incubation by microdilution method. It counts as functional.

Take `CC(c1ccc(Cl)c(Cl)c1)n1cnc2cc3c(cc21)CCCC3` (stereo not given): the minimal bactericidal concentration (MBC) (commonly the lowest tested concentration that kills the bacteria rather than only halting them) worked out at 25 µg/mL (≈ 72.4 µM) in test [1], 25 µg/mL (≈ 72.4 µM) in test [3], 12.5 µg/mL (≈ 36.2 µM) in test [5] and 25 µg/mL (≈ 72.4 µM) in test [6]. In addition, the minimal inhibitory concentration (MIC) (commonly the lowest concentration that inhibits growth of the organism) was 3.1 µg/mL (≈ 8.98 µM) in test [1], 3.1 µg/mL (≈ 8.98 µM) in test [3], above 12.5 µg/mL in test [4] and 3.1 µg/mL (≈ 8.98 µM) in test [6]. In addition, the half-maximal inhibitory concentration (IC50) (in general, the concentration at which inhibition is half-maximal) in test [2] was found to be 14 nM.

`Cc1cc2ncn(C(C)c3ccc(Cl)c(Cl)c3)c2cc1C` (stereo not given): the MIC is 12.5 µg/mL (≈ 39.2 µM) in test [1]; above 12.5 µg/mL in test [3]; above 12.5 µg/mL in test [4]; 6.3 µg/mL (≈ 19.7 µM) in test [5]; 12.5 µg/mL (≈ 39.2 µM) in test [6]. Moreover, the half-maximal inhibitory concentration (IC50) in test [2] stood at 370 nM.

Consider `c1cc2c(cc1Cn1cnc3cc4c(cc31)CCCC4)OCO2`, for which the MBC is above 25 µg/mL in test [1], 18.8 µg/mL (≈ 61.4 µM) in test [3], 25 µg/mL (≈ 81.6 µM) in test [5] and above 25 µg/mL in test [6]. In addition, the MIC in test [1] was 6.3 µg/mL (≈ 20.6 µM); in test [3] it was 4.7 µg/mL (≈ 15.3 µM); in test [4] it was above 12.5 µg/mL; in test [5], 9.4 µg/mL (≈ 30.7 µM); in test [6] it was 4.7 µg/mL (≈ 15.3 µM). Also, the IC50 in test [2] turned out to be 320 nM. Moreover, the inhibition constant Ki (in general, the dissociation constant of the complex between target and ligand, obtained from inhibition or displacement) in test [2] worked out at 330 nM.

With `COc1ccc(Cn2cnc3cc4c(cc32)CCC4)cc1C`, the MIC is above 12.5 µg/mL in test [1]; 5.5 µg/mL (≈ 18.8 µM) in test [3]; above 12.5 µg/mL in test [4]; 12.5 µg/mL (≈ 42.8 µM) in test [5]; above 12.5 µg/mL in test [6]. Moreover, in test [2], the IC50 stood at 5 nM. The molecule also registered an MBC in test [3] of 12.5 µg/mL (≈ 42.8 µM).

Regarding `COc1ccc(Cn2cnc3cc4c(cc32)CCCC4)cc1C`, the minimal inhibitory concentration (MIC) in test [1] is 12.5 µg/mL (≈ 40.8 µM); in test [3] it was 3.1 µg/mL (≈ 10.1 µM); in test [4], above 12.5 µg/mL; in test [5] it was 4.7 µg/mL (≈ 15.3 µM); in test [6] it was 6.3 µg/mL (≈ 20.6 µM). Also, the IC50 in test [2] worked out at 140 nM. For the same molecule, the Ki in test [2] was found to be 130 nM. For the same molecule, the MBC in test [3] was 6.3 µg/mL (≈ 20.6 µM); in test [5], 9.4 µg/mL (≈ 30.7 µM); in test [6], 25 µg/mL (≈ 81.6 µM).

As to `CC(c1ccc(Cl)c(Cl)c1)n1cnc2cc3c(cc21)CC(C)(C)C3` (stereo not given), the values for the MBC in test [1], in test [5] and in test [6] were above 12.5 µg/mL, above 25 µg/mL and above 12.5 µg/mL, respectively. Also, the minimum inhibitory concentration (MIC) in test [1] was 4.7 µg/mL (≈ 13.1 µM); in test [3] it was above 12.5 µg/mL; in test [4] it was above 12.5 µg/mL; in test [5], above 12.5 µg/mL; in test [6], 4.7 µg/mL (≈ 13.1 µM). Moreover, in test [2], the IC50 was determined as 240 nM.

For the molecule `CC(c1ccc(Cl)c(Cl)c1)n1cnc2cc3c(cc21)COC3` (stereo not given), the MIC in test [1], in test [3], in test [4], in test [5] and in test [6] was above 12.5 µg/mL each time. Moreover, the IC50 in test [2] was found to be 890 nM.

For `Cc1cc2ncn(Cc3ccc(Cl)c(Cl)c3)c2cc1C`, the MIC was 50 µg/mL (≈ 164 µM) in test [1], 7.8 µg/mL (≈ 25.6 µM) in test [3], above 200 µg/mL in test [4] and 6.25 µg/mL (≈ 20.5 µM) in test [5]. Besides, the concentration for half-maximal inhibition (IC50) in test [2] is 300 nM.

For the molecule `COc1ccc(Cn2cnc3cc4c(cc32)CCCC4)cc1OC`, the MIC in test [1], in test [3], in test [4], in test [5] and in test [6] was above 12.5 µg/mL throughout. In addition, the concentration for half-maximal inhibition (IC50) in test [2] came out at 1360 nM. For the same molecule, the inhibitory constant (Ki) in test [2] is 1430 nM.

In the case of `CC(c1ccc(Cl)c(Cl)c1)n1cnc2cc3c(cc21)CCC3` (stereo not given), the MBC in test [1] is 12.5 µg/mL (≈ 37.7 µM); in test [3], 9.4 µg/mL (≈ 28.4 µM); in test [5], 12.5 µg/mL (≈ 37.7 µM); in test [6] it was above 25 µg/mL. The MIC in test [1] is 6.3 µg/mL (≈ 19 µM); in test [3], 3.9 µg/mL (≈ 11.8 µM); in test [4] it was above 12.5 µg/mL; in test [5] it was 3.1 µg/mL (≈ 9.36 µM); in test [6], 5.5 µg/mL (≈ 16.6 µM). Further, in test [2], the concentration for half-maximal inhibition (IC50) came to 18 nM.
